{"source": "ChEMBL document CHEMBL1140873", "about": "“Interaction between double helix DNA fragments and a new topopyrone acting as human topoisomerase I poison” (Bioorg Med Chem, 2009)", "key": {"[1]": {"experiment": "Binding affinity to oligonucleotide d(CGTACG)2 by single diffusion coefficient experiment", "in_short": "(§1)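 DOSY at 25 °C on the complex in D2O, 0.1 M NaCl, 10 mM phosphate, pH 6.7, with drug at 5.4 mM. Gradient pulse 1.5 ms, 64 increments. Molecular mass was read from a calibration curve of diffusion standards from glucose up to trypsin (Mr 180–23,500).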"}, "[2]": {"experiment": "Binding affinity to oligonucleotide d(ATGCGCAT)2 by UV-visible spectroscopy", "in_short": "(§2)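 Apparent DNA–drug binding constants measured by UV titration at 25 °C, read at λmax 376 nm. A 5.0 x 10^-? M aqueous drug stock was added in increasing amounts to a 1.0 x 10^-5 M oligonucleotide solution.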"}, "[3]": {"experiment": "Binding affinity to oligonucleotide d(CGTACG)2 by UV-visible spectroscopy", "in_short": "as §2"}, "[4]": {"experiment": "Binding affinity to oligonucleotide d(CGTACG)2 at [drug]/[DNA] ratio of 3 by NMR DOSY experiment", "in_short": "as §1"}, "[5]": {"experiment": "Binding affinity to oligonucleotide d(CGTACG)2 assessed as intercalation by single diffusion coefficient experiment", "in_short": "as §1"}, "[6]": {"experiment": "Binding affinity to oligonucleotide d(CGTACG)2 at [drug]/[DNA] ratio of 4 by NMR DOSY experiment", "in_short": "as §1"}, "[7]": {"experiment": "Binding affinity to oligonucleotide d(CGTACG)2 at [drug]/[DNA] ratio of 4 by NMR spectroscopy", "in_short": "(§3)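 1H NMR titration at 600 MHz. A drug stock (23.4 mM) was added in increasing amounts to oligonucleotide up to R = [2]/[DNA] = 4.0. An inverse titration added DNA to 0.2 mM drug. Conditions were D2O, 10 mM phosphate, 0.1 M NaCl, pH 6.7, 25 °C. Shifts were referenced to external DSS.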"}, "[8]": {"experiment": "Binding affinity to oligonucleotide d(CGTATACG)2 by UV-visible spectroscopy", "in_short": "as §2"}, "[9]": {"experiment": "Binding affinity to oligonucleotide d(CGTACG)2 at [drug]/[DNA] ratio of 1 by NMR spectroscopy", "in_short": "as §3"}, "[10]": {"experiment": "Binding affinity to oligonucleotide d(CGTACG)2 at [drug]/[DNA] ratio of 2 by NOESY experiment", "in_short": "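Phase-sensitive NOESY (TPPI) run at 25 °C in D2O and 15 °C in H2O/D2O 90:10. Sample was complex at R = 2 in 10 mM phosphate pH 6.7 with 100 mM NaCl. Mixing time 300 ms, 2K x 512 FIDs, 1.5 s recycle delay, 80 scans. Ligand–DNA NOEs were treated as transferred NOEs.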"}}, "note": "Activity calls are given as the source filed them. The calls are words filed in the database; no cut-off is given here.", "data": [{"smiles": "Cc1cc(=O)c2ccc3c(c2o1)C(=O)c1c(OCCN(C)C)cccc1C3=O", "values": [{"measurement": "Activity", "setting": "[1]", "value": "Active"}, {"measurement": "K", "setting": "[2]", "value": 6, "unit": "×10³ /M"}, {"measurement": "K", "setting": "[3]", "value": 4, "unit": "×10³ /M"}, {"measurement": "Activity", "setting": "[4]", "value": "Active"}, {"measurement": "Activity", "setting": "[5]", "value": "Active"}, {"measurement": "Activity", "setting": "[6]", "value": "Active"}, {"measurement": "Activity", "setting": "[7]", "value": "Active"}, {"measurement": "K", "setting": "[8]", "value": 1, "unit": "×10³ /M"}, {"measurement": "Activity", "setting": "[9]", "value": "Active"}, {"measurement": "Activity", "setting": "[10]", "value": "Active"}]}]}
